Assay results taken from ChEMBL document CHEMBL1122078, “Inhibitors of blood platelet aggregation. Activity of some 1H-benz[de]isoquinolinecarboximidamides on the in vivo blood platelet aggregation induced by collagen” (J Med Chem, 1982).
Converted amounts (≈) assume the structure as drawn. “And” between values parts separate entries of the source, which are not always exact repeats. Equal entries are not always repeated.

How the values were obtained:
[1] = tested on: Rattus norvegicus; experiment: (§1) Compound was tested in the rat after peroral administration for its ability to inhibit the in vivo blood platelet aggregation induced by collagen; assay type: functional
In short: (§2)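 Oral dosing of male Wistar rats at 0.2 mmol/kg/day for 5 days, alongside a placebo group. On day 5 under pentobarbitone anesthesia, collagen was infused via a cannula in the right common carotid artery. EDTA blood samples were taken 60 and 90 s after the start of infusion, and platelets were counted by Coulter counter. Value is the increase in circulating platelets relative to placebo, at 60 s unless stated.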

[2] = Aqueous solubility at room temperature; assay type: physicochemical; settings: water; read-out: S
In short: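 Solubility in water, given in mg/mL, determined at room temperature.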

[3] = tested on: Rattus norvegicus; experiment: In vivo inhibition of blood platelet aggregation induced by collagen, intraperitoneal administration; assay type: functional
In short: (§3)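 Male Wistar rats dosed ip at 0.2 mmol/kg/day for 5 days, with a placebo group run in parallel. On day 5 rats were anesthetized with pentobarbitone (40-50 mg/kg ip) and collagen was infused through a cannula in the right common carotid. Blood was taken into EDTA at 60 and 90 s. Platelets were Coulter-counted after thrombo-oil separation. Read-out: rise in circulating platelets versus placebo, at 60 s unless noted.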

[4] = tested on: Rattus norvegicus; experiment: as §1; assay type: ADME, organism-based; settings: po; in short: as §2
[5] = tested on: Rattus norvegicus; experiment: (§4) Compound was tested in the rat after intraperitoneal administration for its ability to inhibit the in vivo blood platelet aggregation induced by collagen; Not determined because of toxicity; assay type: organism-based; settings: ip; in short: as §3
[6] = tested on: Rattus norvegicus; experiment: Compound was tested in the rat after peroral administration for its ability to inhibit the in vivo blood platelet aggregation induced by collagen,; assay type: organism-based; settings: po; in short: as §2
[7] = tested on: Rattus norvegicus; experiment: as §4; assay type: functional, organism-based; in short: as §3
[8] = tested on: Rattus norvegicus; experiment: Compound was tested in the rat after intraperitoneal administration for its ability to inhibit the in vivo blood platelet aggregation induced by collagen; assay type: ADME, organism-based; settings: po, in the assay text read “oral” for “intraperitoneal”
[9] = tested on: Rattus norvegicus; experiment: Compound was tested in the rat after peroral administration for its ability to inhibit the in vivo blood platelet aggregation induced by collagen; Only at 90s after collagen administration; assay type: organism-based; settings: po; in short: as §2

Row | SMILES | solubility [2] | Increase [3] | other results
1 | Br.N/C(=N\c1ccc(C(=O)O)cc1)N1Cc2cccc3c2C(CCC3)C1 (stereo not given) | < 3000 µg/mL | – | Increase [1]: 2%
2 | COc1cc2c3c(cccc3c1)CN(C(=N)NO)C2.Cl | 18000 µg/mL | – | Increase [1]: -5%
3 | Cl.N/C(=N\O)N1Cc2cccc3cccc(c23)C1 | 4000 µg/mL | 36% and 23% | –
4 | N/C(=N\c1ccc(N)cc1)N1Cc2cccc3c2C(CCC3)C1 (stereo not given) | < 5000 µg/mL | – | Increase [4]: 8%; Increase [5]: Toxic
5 | CC(C)=N/N=C(\N)N1Cc2cccc3c2C(CCC3)C1.Cl (stereo not given) | – | – | Increase [6]: 0%; Increase [7]: Toxic
6 | CC(=O)NC(=N)N1Cc2cccc3cccc(c23)C1.Cl | 35000 µg/mL | 17% | –
7 | COc1ccc2c3c1CCCC3CN(C(=N)N)C2.Cl (stereo not given) | 17000 µg/mL | – | –
8 | Cl.N=C(N)N1Cc2cccc3c(Cl)ccc(c23)C1 | 2500 µg/mL | – | Increase [5]: Toxic
9 | Cc1ccc2c3c1CCCC3CN(C(=N)N)C2.Cl (stereo not given) | 16000 µg/mL | – | Increase [8]: 16%; Increase [5]: Toxic
10 | CN(C)c1ccc(NC(=N)N2Cc3cccc4c3C(CCC4)C2)cc1.Cl (stereo not given) | 4000 µg/mL | – | Increase [1]: 4%
11 | CN(C)/N=C(/N)N1Cc2cccc3cccc(c23)C1.Cl | 25000 µg/mL | – | Increase [1]: -2%
12 | COc1ccc(NC(=N)N2Cc3cccc4c3C(CCC4)C2)cc1 (stereo not given) | < 3000 µg/mL | – | Increase [4]: 7%; Increase [5]: Toxic
13 | COc1ccc2c3c1CCCC3CN(C(=N)NO)C2.Cl (stereo not given) | 5000 µg/mL | 70% | Increase [9]: 8%
14 | Cc1ccc2c3c1CCCC3CN(C(=N)NO)C2.Cl (stereo not given) | 18000 µg/mL | 45% | –
15 | C/N=C(\N)N1Cc2cccc3c2C(CCC3)C1 (stereo not given) | < 3000 µg/mL | – | Increase [1]: 30% and 12%
16 | N=C(Nc1ccccc1)N1Cc2cccc3c2C(CCC3)C1 (stereo not given) | < 3000 µg/mL | -11% | –
17 | Cl.Cl.N/C(=N\c1ccc(N)cc1)N1Cc2cccc3cccc(c23)C1 | 60000 µg/mL | – | Increase [1]: 8%

Row | SMILES | solubility [2] | Increase [3] | other results
18 | Cl.N=C(N)N1Cc2cccc3c2C(CCC3)C1 (stereo not given) | 60000 µg/mL | – | –
19 | COc1cc2c3c(c1OC)CCCC3CN(C(=N)NO)C2.Cl (stereo not given) | > 50000 µg/mL | – | –
20 | Cl.N=C(Nc1ccc(C(N)=O)cc1)N1Cc2cccc3c2C(CCC3)C1 (stereo not given) | < 3000 µg/mL | – | Increase [1]: 7%
21 | N=C(Nc1ccc(Cl)cc1)N1Cc2cccc3c2C(CCC3)C1 (stereo not given) | < 4000 µg/mL | – | Increase [1]: 7%
22 | Cl.N/C(=N\O)N1Cc2cccc3c(Cl)ccc(c23)C1 | 3000 µg/mL | 44% and 18% | –
23 | N=C(Nc1ccc(S(N)(=O)=O)cc1)N1Cc2cccc3c2C(CCC3)C1 (stereo not given) | < 3000 µg/mL | – | Increase [1]: 3%
24 | C/N=C(\NC)N1Cc2cccc3c2C(CCC3)C1 (stereo not given) | 20000 µg/mL (≈ 82.2 mM) | 2% | –
25 | C/N=C(/NC)N1Cc2cccc3cccc(c23)C1 | 25000 µg/mL (≈ 104 mM) | 1% | –
26 | Cl.N=C(N)N1Cc2cccc3cccc(c23)C1 | 10000 µg/mL | 38% and 28% | –
27 | COc1ccc(NC(=N)N2Cc3cccc4cccc(c34)C2)cc1 | < 5000 µg/mL | -2% | –
28 | N#CNC(=N)N1Cc2cccc3c2C(CCC3)C1 (stereo not given) | < 3000 µg/mL | 1% | –
29 | N/C(=N\c1ccc([N+](=O)[O-])cc1)N1Cc2cccc3c2C(CCC3)C1 (stereo not given) | – | – | Increase [6]: -7%; Increase [7]: Toxic
30 | Cl.N/N=C(/N)N1Cc2cccc3c2C(CCC3)C1 (stereo not given) | 60000 µg/mL | – | –
31 | Cc1ccc2c3c(cccc13)CN(C(=N)NO)C2.Cl | 5000 µg/mL | 16% and 14% | –
32 | Cl.N/N=C(/N)N1Cc2cccc3cccc(c23)C1 | 10000 µg/mL | – | –
33 | Cl.N/C(=N\O)N1Cc2cccc3c2C(CCC3)C1 (stereo not given) | 12000 µg/mL | 42% and 23% | –
